Source: PubChem (Johns Hopkins Ion Channel Center)
MrgX1 antagonist – human MrgX1 receptor antagonism, primary screen; Q96LB2; MRGX1-HEK293 calcium flux, Fluo-4, BAM8-22 antagonism; active compounds read low; B-score at 10 µM; 310,000 tested, 1.3% active; AID 588676;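 active = calcium-response B-score plate-corrected more than 3 library SD below zero, starting fluorescence within 5 deviations, no agonist response on first addition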;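 note: peak minus trough fluorescence over baseline after final BAM8-22 challenge near maximal dose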
Target sequence (Q96LB2 whole entry, looked up): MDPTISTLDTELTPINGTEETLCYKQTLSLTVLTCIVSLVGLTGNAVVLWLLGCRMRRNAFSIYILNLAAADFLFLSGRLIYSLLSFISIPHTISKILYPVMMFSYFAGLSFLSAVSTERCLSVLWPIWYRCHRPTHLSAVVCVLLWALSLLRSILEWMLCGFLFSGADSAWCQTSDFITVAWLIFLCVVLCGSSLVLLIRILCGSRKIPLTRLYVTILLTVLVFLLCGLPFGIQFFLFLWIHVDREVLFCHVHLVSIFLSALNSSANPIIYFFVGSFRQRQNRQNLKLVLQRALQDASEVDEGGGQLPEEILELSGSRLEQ
MrgX1 agonist – human MrgX1 receptor agonism, primary screen; Q96LB2; MrgX1-HEK293 cells, Fluo-4 calcium fluorescence, agonist mode; active compounds read high; B-score at 10 µM; 310,000 tested, 0.44% active;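 active = calcium response B-score plate-corrected fluorescence ratio at least 3 library SD, with starting fluorescence B-score inside 5 SD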
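Material: MrgX1-expressing HEK293 cells / Dosing: compound as first of three additions / Incubation: overnight seeding, then 1 h dark dye loading / Signal: Fluo-4 NW calcium fluorescence / Evaluation: B-scored fluorescence response ratio / Benchmarks: positive and negative control wells on each plate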
RGS4 act – RGS4 potentiation or activation; HEK293 M3R/inducible RGS4, carbachol calcium flux Fluo4; active compounds read low; B-score at 10 µM; 310,000 tested, 0.92% active; AID 463111;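 active = B-score of the integrated calcium signal more than 4 SD below the library mean, with starting fluorescence not abnormally high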;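 note: negative B-score means reduced calcium response which marks RGS4 activation or potentiation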
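Assay system: Inducible-RGS4 HEK293 cells carrying M3 receptor | Schedule: Compound preincubation 20 min at room temperature before agonist | Signal: Kinetic calcium fluorescence imaging with Fluo4-AM dye, 2 µM | Read-out basis: B score from integrated fluorescence ratio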
RGS4 inh – human RGS4 inhibition; P49798; HEK293 M3R/RGS4 inducible, Fluo-4 calcium flux; active compounds read high; triggered by carbachol at its EC20; B-score at 10 µM; 310,000 tested, 0.45% active;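 active = B-score, a plate-corrected calcium signal, over three deviations above library mean, with baseline fluorescence within five deviations of library mean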;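 note: RGS4 expression induced by doxycycline in cells with stable M3 receptor; B-score is computed from the integrated fluorescence ratio over baseline after carbachol; higher B-score means a larger calcium signal and so more RGS4 inhibition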
Target sequence (P49798 whole entry, looked up): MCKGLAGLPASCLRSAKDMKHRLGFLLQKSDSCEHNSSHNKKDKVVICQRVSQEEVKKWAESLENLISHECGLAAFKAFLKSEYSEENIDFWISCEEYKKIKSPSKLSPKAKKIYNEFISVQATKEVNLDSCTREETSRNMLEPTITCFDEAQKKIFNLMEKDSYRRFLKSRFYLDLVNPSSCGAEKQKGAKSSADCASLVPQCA
MrgX1 PAM – allosterically activates human MrgX1 receptor signaling; B-score at 10 µM; MrgX1-HEK293, Fluo-4 calcium flux, FDSS; active compounds read high; Q96LB2; 310,000 tested, 0.63% active;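 active = plate-corrected calcium response at least 3 library SD above typical, normal starting fluorescence, not activating the receptor alone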;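 note: compound read alongside a low EC10 to EC30 dose of BAM8-22 agonist; peak minus trough fluorescence over baseline measured at the second addition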
RGS4 inh valid – RGS4 inhibitor validation. AID 492999. 1,700 tested, 65% active. HEK293 M3R/RGS4, carbachol calcium Fluo-4 fluorescence; carbachol added at its EC20; 0 = buffer wells, 100 = carbachol control. calcium response, % at 10 µM. shares compounds with RGS4 inh;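 active = duplicate-averaged calcium response above the buffer-only control mean plus 5 SD of those controls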;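 note: integrated fluorescence ratio F max minus min over baseline F0; higher response in RGS4-induced cells means RGS4 inhibition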
M3R Ca ctr – non-induced cell nonspecific activity of RGS4 inhibitors. shares compounds with RGS4 inh. AID 493000. HEK293 M3R non-induced, carbachol calcium Fluo-4; submaximal (EC20) carbachol stimulus; buffer wells 0%, carbachol control wells 100%. 1,900 tested, 20% active. activity (percent), % at 10 µM; call rule not given here;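 note: RGS4 induction absent so cells express M3R without RGS4; higher means more calcium signal and flags a non-specific hit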
RGS4 inh ctr2 – second counter-screen for RGS4 inhibitors: non-induced cells without carbachol. shares compounds with RGS4 inh. HEK293 M3R/RGS4 non-induced, Fluo-4 calcium, no carbachol; normalised: buffer wells 0%, carbachol wells 100%. calcium response (agonist-mode artifact), % at 10 µM. 1,900 tested, 22% active;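 active = duplicate-averaged calcium rise in uninduced cells above buffer wells' mean plus 5 SD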
Large screens that a line does not name were inactive (follow-up assays come after a bar, where shown). The list is not random: actives were taken first. Their share in the collection is about 3.5%.

CCOC(=O)[C@@H]1[C@H]2COc3cc(OC)ccc3[C@H]2N2C(=O)N(c3cccc(Cl)c3)C(=O)[C@]12C	none | RGS4 inh valid inactive | M3R Ca ctr inactive | RGS4 inh ctr2 inactive
CC(=O)CCS(=O)(=O)c1ccc(Oc2ccc(S(=O)(=O)CCC(C)=O)cc2)cc1	RGS4 inh 5.2 | RGS4 inh valid 22% | M3R Ca ctr inactive | RGS4 inh ctr2 inactive
COc1ccc(C(c2c(C)[nH]n(-c3ccccc3)c2=O)c2c(C)[nH]n(-c3ccccc3)c2=O)cc1OC	none | M3R Ca ctr inactive | RGS4 inh ctr2 inactive
COc1cccc(NC(=O)NC(C)C2CC3CCC2C3)c1 (stereo unspecified)	none
CN(C)CCC(=O)c1cccc(Br)c1	RGS4 inh 6.79 | RGS4 inh valid inactive | M3R Ca ctr inactive | RGS4 inh ctr2 28.5%
COc1ccc(/C=C\C(=O)c2c(O)ccc3c(C)cc(=O)oc23)cc1OC	RGS4 inh 6.7 | RGS4 inh valid 8.0% | M3R Ca ctr inactive | RGS4 inh ctr2 inactive
O=C(CN1C(=O)CCC1=O)Nc1nc(-c2ccc3ccccc3c2)cs1	RGS4 inh 8 | RGS4 inh valid 5.0% | M3R Ca ctr inactive | RGS4 inh ctr2 inactive
COc1ccc(NS(=O)(=O)c2ccc(Cl)c(N)c2)cc1Br	RGS4 inh 8.6 | RGS4 inh valid 15% | M3R Ca ctr 32% | RGS4 inh ctr2 inactive
COc1ccc(/C=C/C(=O)c2sc(-c3ccccc3)nc2C)cc1	none | M3R Ca ctr inactive | RGS4 inh ctr2 39.5%
O=[N+]([O-])c1cccc(S(=O)(=O)NCCCn2ccnc2)c1	none
CCC(=O)NC(c1ccccc1)c1c(OC(C)=O)ccc2ccccc12 (stereo unspecified)	none | M3R Ca ctr 45% | RGS4 inh ctr2 7.0%
CCc1ccc2c(c1)c(N=NC1=NC(=O)CS1)c(O)n2C	none | M3R Ca ctr inactive | RGS4 inh ctr2 inactive
COc1ccc(C)cc1NC(=O)CN1C(=O)COc2ccc(S(=O)(=O)N3CCC(C)CC3)cc21	none
O=C1OC(c2ccc(F)cc2)=C/C1=C\c1ccc(O)cc1	none
COc1ccc(C2CC(c3ccccc3)=NN2c2ccc(S(N)(=O)=O)cc2)cc1OC (stereo unspecified)	RGS4 inh 8.5 | RGS4 inh valid 53% | M3R Ca ctr 66% | RGS4 inh ctr2 inactive
COc1ccc(C(=O)Nc2cccc3cccnc23)cc1OC	RGS4 inh 4.9 | RGS4 inh valid inactive | M3R Ca ctr inactive | RGS4 inh ctr2 inactive
Oc1ccc(Nc2nc(-c3ccc4ccccc4c3)cs2)cc1	RGS4 inh 41 | RGS4 inh valid 84% | M3R Ca ctr 88% | RGS4 inh ctr2 inactive
CCCOc1ccc2c(c1)C(=NN=C(N)N)c1cc(OCCC)ccc1-2	RGS4 inh 4.7 | RGS4 inh valid 8.0% | M3R Ca ctr inactive | RGS4 inh ctr2 inactive
CCOC(=O)c1c(-c2ccccc2)csc1NC(=O)CSc1nc(C)cc(C)n1	none | RGS4 inh valid inactive | M3R Ca ctr inactive | RGS4 inh ctr2 inactive
O=C1ON=C(c2ccccc2)/C1=C/c1ccc(O)cc1	RGS4 inh 11 | RGS4 inh valid 24% | M3R Ca ctr inactive | RGS4 inh ctr2 22%
CCC(C(=O)N1CCCC1)n1nc(C)c2c(C)n(-c3ccccc3)nc2c1=O (stereo unspecified)	none | RGS4 inh valid inactive | M3R Ca ctr inactive | RGS4 inh ctr2 inactive
O=C1C=C(NC2=CC3OC(c4ccccc4)OCC3OC2=O)CCC1 (stereo unspecified)	RGS4 inh 7.7 | RGS4 inh valid 36% | M3R Ca ctr inactive | RGS4 inh ctr2 inactive
Cc1cc(C)n(C(=O)CNC(=O)c2ccc(Cl)cc2Cl)n1	none
O=C(O)/C=C/C(=O)N(CC1CCCO1)C1CC(=O)N(c2c(Cl)cccc2Cl)C1=O (stereo unspecified)	none
CCOC(=O)c1sc(N2C(=O)C(O)=C(C(=O)c3ccco3)C2c2cccc([N+](=O)[O-])c2)nc1C (stereo unspecified)	none | RGS4 inh valid inactive | M3R Ca ctr inactive | RGS4 inh ctr2 inactive
Cc1cc(-c2csc(Nc3ccccn3)n2)ccc1F	RGS4 inh 5.4 | RGS4 inh valid 16% | M3R Ca ctr inactive | RGS4 inh ctr2 inactive
COc1ccc(C(CNc2ncnc3sc(C)c(C)c23)N(C)C)cc1 (stereo unspecified)	none
COc1cc(O)c(/C=N/NC(=O)c2ccncc2)c(OC)c1[N+](=O)[O-]	none
CCOc1ccc(NCc2nnc(SCc3ccc(Cl)cc3)n2-c2ccccc2)cc1	none | M3R Ca ctr inactive | RGS4 inh ctr2 inactive
O=C(O)CN1C(=O)/C(=C/c2ccccc2Cl)Oc2ccccc21	RGS4 inh 6.5 | RGS4 inh valid 22% | M3R Ca ctr 31% | RGS4 inh ctr2 inactive
Cc1ccccc1/C=C/C(=O)c1ccc([N+](=O)[O-])o1	RGS4 inh 6.7 | RGS4 inh valid 24% | M3R Ca ctr inactive | RGS4 inh ctr2 inactive
Cc1nc(N2C(=O)C(=O)/C(=C(/O)c3ccccc3)C2c2ccco2)sc1C (stereo unspecified)	RGS4 inh 6.4 | RGS4 inh valid 8.5% | M3R Ca ctr inactive | RGS4 inh ctr2 inactive
O=C1C=CC(O)(c2cc(=O)c3c(O)cc(O)cc3o2)C=C1	RGS4 inh 26 | RGS4 inh valid 78% | M3R Ca ctr 30% | RGS4 inh ctr2 inactive
COC(=O)C1CCCN1C(=O)C12CC3CC(CC(C3)C1)C2 (stereo unspecified)	none
COc1ccc(C(C(=O)NC2CCCCC2)N(C(=O)Cc2c[nH]c3ccccc23)c2ccccc2C)cc1OC (stereo unspecified)	none | RGS4 inh valid inactive | M3R Ca ctr inactive | RGS4 inh ctr2 inactive
O=C(CC1C(=O)NCCN1C1CCCC1)NCc1cccc(OC(F)(F)F)c1 (stereo unspecified)	none
CC(=O)/C(=C/c1ccccc1)C(=O)Nc1ccccc1C	RGS4 inh 28 | RGS4 inh valid 64% | M3R Ca ctr 64% | RGS4 inh ctr2 inactive
O=S(=O)(Nc1ncn[nH]1)c1ccc2ccccc2c1	none
Oc1ccc(-c2csc(Nc3ccccn3)n2)cc1	none | RGS4 inh valid inactive | M3R Ca ctr inactive | RGS4 inh ctr2 inactive
CN(CCCNC(=O)Cn1c(=O)c2cccn2c2ccccc21)Cc1ccccc1	RGS4 inh 23 | RGS4 inh valid inactive | M3R Ca ctr inactive | RGS4 inh ctr2 inactive
O=C(CSc1nnc2ccc(-c3ccccn3)nn12)Nc1ccc(F)cc1F	none
COc1ccc(C(=O)NCC(=O)OCC(=O)N2N=C(c3ccc(Cl)cc3)CC2c2ccco2)cc1OC (stereo unspecified)	none
COC(=O)c1ccc(COc2ccccc2/C=C(\C#N)C(=O)Nc2c(C)cccc2C)cc1	RGS4 inh 5.6 | RGS4 inh valid 8.0% | M3R Ca ctr inactive | RGS4 inh ctr2 inactive
COc1ccc(-n2nnc3c(SC(C(C)=O)C(=O)N(C)C)ncnc32)cc1 (stereo unspecified)	none
CN1CCN(C(=O)/C=C/c2ccc([N+](=O)[O-])o2)CC1	none (no result: MrgX1 antagonist, MrgX1 agonist, MrgX1 PAM)
